Experiments:
[1] = target: T1, Adenosine receptor A1 (Homo sapiens) (UniProt P30542); assay: Ability to displace [3H]- DPCPX from CHO cell membrane expressing the human Adenosine A1 receptor at a concentration of 10 uM; assay type: cell membranes
T1 sequence (whole entry): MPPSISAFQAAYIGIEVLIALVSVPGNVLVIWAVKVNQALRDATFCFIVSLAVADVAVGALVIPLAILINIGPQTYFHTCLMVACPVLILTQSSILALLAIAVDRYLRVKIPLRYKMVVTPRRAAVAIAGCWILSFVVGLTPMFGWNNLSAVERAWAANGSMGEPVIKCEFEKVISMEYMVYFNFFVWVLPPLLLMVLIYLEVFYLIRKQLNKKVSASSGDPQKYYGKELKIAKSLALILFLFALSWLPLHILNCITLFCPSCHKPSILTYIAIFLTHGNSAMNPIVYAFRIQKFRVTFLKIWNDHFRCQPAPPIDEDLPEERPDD

Adenosine receptor A2a [2] = target: T2, Adenosine receptor A2a (Homo sapiens, UniProt P29274); assay: Ability to displace [3H]- ZM-241385 from CHO cell membrane expressing the human Adenosine A2A receptor at a concentration of 10 uM; assay type: cell membranes
T2 sequence (P29274 whole entry): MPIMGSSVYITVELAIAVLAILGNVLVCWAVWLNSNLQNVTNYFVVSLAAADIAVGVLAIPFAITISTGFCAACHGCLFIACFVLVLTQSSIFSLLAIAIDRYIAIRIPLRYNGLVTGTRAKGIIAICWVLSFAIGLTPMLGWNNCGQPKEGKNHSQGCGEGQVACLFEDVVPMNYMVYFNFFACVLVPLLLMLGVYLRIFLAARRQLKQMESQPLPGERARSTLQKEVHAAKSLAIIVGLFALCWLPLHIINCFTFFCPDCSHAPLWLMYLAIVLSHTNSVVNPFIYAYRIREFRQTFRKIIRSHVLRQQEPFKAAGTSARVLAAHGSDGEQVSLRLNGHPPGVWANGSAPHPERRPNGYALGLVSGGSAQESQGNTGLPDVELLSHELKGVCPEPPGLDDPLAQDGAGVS

Adenosine receptor A1 = target: T3, Adenosine receptor A1 (Homo sapiens, UniProt P30542); assay: Displacement of [3H]DPCPX from CHO cell membrane expressing human Adenosine A1 receptor; assay type: cell membranes
T3 sequence (P30542 whole entry): T1 sequence (whole entry)

Adenosine receptor A3 = target: T4, Adenosine receptor A3 (Homo sapiens, UniProt P0DMS8); assay: Ability to displace [125I]- AB-MECA from HEK 293 cell membrane expressing the human Adenosine A3 receptor; assay type: cell membranes, HEK293
T4 sequence (P0DMS8 whole entry): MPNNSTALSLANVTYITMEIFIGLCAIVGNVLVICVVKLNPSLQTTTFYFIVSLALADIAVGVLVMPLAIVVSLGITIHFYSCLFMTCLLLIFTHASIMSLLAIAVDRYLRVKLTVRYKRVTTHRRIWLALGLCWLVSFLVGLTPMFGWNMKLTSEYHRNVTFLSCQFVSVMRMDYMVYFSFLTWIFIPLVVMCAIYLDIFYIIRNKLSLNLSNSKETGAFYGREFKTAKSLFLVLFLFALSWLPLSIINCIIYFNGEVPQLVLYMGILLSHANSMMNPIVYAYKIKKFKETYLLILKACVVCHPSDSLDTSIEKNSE

Adenosine receptor A2a [3] = target: T2, Adenosine receptor A2a; assay: Displace [3H]ZM-241385 from CHO cell membrane expressing human Adenosine A2A receptor at 10 uM; assay type: cell membranes
Adenosine receptor A2a [4] = target: T2, Adenosine receptor A2a; assay: Displacement of [3H]ZM-241,385 from CHO cell membrane expressing human Adenosine A2A receptor; assay type: cell membranes
Outline: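 Membranes from CHO cells expressing human A2A, with adenosine deaminase 2 IU/mL added. Incubation used 2.0 nM (final) [3H]ZM241385 in 50 mM Tris/HCl pH 7.4 for 2 h at 25 °C. Nonspecific binding was set with 100 µM CPA. GF/B filtration, four ice-cold washes, scintillation counting. Ligands were dissolved in DMSO stocks.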

[5] = target: T1, Adenosine receptor A1 (Homo sapiens); assay: Displacement of [3H]- DPCPX from CHO cell membrane expressing human Adenosine A1 receptor; assay type: cell membranes
Outline: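 Membranes from CHO cells stably expressing human A1, resuspended in 50 mM Tris/HCl pH 7.4 with adenosine deaminase 2 IU/mL. Incubated with 1.6 nM (final) [3H]DPCPX in 50 mM Tris/HCl pH 7.4 for 1 h at 25 °C. Nonspecific binding was set with 10 µM CPA. Filtration over GF/B, three ice-cold washes, then liquid scintillation counting. Ligand stocks were in DMSO.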

[6] = target: T1, Adenosine receptor A1 (Homo sapiens); assay: Displacement of [3H]DPCPX from CHO cell membrane expressing human Adenosine A1 receptor at 10 uM; assay type: cell membranes
[7] = target: T5, Adenosine receptor A3 (Homo sapiens) (UniProt P0DMS8); assay: Displacement of [125I]AB-MECA from HEK293 cell membrane expressing human Adenosine A3 receptor at 10 uM; assay type: cell membranes
T5 sequence (whole entry): T4 sequence (P0DMS8 whole entry)

**Q.** For `CCCn1c(=O)c2c(nc3cc(-c4ccccc4)ccn32)n(Cc2ccccc2)c1=O`, which Displacement [1] is on record?
**A.** Its Displacement is 25%.

**Q.** And the Displacement (Adenosine receptor A2a [2])?
**A.** The Displacement was 8%.

**Q.** `CCCn1c(=O)c2c(nc3ccccn32)n(C)c1=O` was tested. Which Ki (Adenosine receptor A1) did it give?
**A.** Its Ki is 2.1 µM.

**Q.** And the Ki (Adenosine receptor A3)?
**A.** The Ki was 3.02 µM.

**Q.** And the Displacement (Adenosine receptor A2a [3])?
**A.** The Displacement was 49%.

**Q.** Which results are given for `CCCn1c(=O)c2c(nc3cc(C(C)(C)C)ccn32)n(Cc2ccccc2)c1=O`?
**A.** Ki (Adenosine receptor A1): 1.46 µM; Ki (Adenosine receptor A3): 0.95 µM; Ki (Adenosine receptor A2a [4]): 0.385 µM

**Q.** How did the Displacement [1] turn out when `CCCn1c(=O)c2c(nc3ccccn32)n(Cc2cccc(C)c2)c1=O` was run?
**A.** Its Displacement is 44%.

**Q.** And the Ki (Adenosine receptor A3)?
**A.** The Ki was 0.068 µM.

**Q.** And the Displacement (Adenosine receptor A2a [2])?
**A.** Its Displacement is 35%.

**Q.** How did the Displacement [5] turn out when `O=c1c2c(nc3ccccn32)n(Cc2ccccc2)c(=O)n1CC1CCCCC1` was run?
**A.** Its Displacement is 21%.

**Q.** What about the Ki (Adenosine receptor A3) of the same compound?
**A.** Its Ki is 0.114 µM.

**Q.** What about the Displacement (Adenosine receptor A2a [2]) of the same compound?
**A.** Its Displacement is 22%.

**Q.** `O=c1[nH]c(=O)n(Cc2ccccc2)c2nc3cc(-c4ccccc4)ccn3c12` was tested. Which Displacement [1] did it give?
**A.** Its Displacement is 11%.

**Q.** What about the Ki (Adenosine receptor A3) of the same compound?
**A.** The Ki was 0.2 µM.

**Q.** And the Displacement (Adenosine receptor A2a [2])?
**A.** The Displacement was 0%.

**Q.** What does the source list for `O=c1c2c(nc3ccccn32)n(Cc2ccccc2)c(=O)n1CC1CC1`?
**A.** Displacement [1]: 40.9%; Ki (Adenosine receptor A3): 0.0042 µM; Ki (Adenosine receptor A2a [4]): 0.242 µM

**Q.** `CCCn1c(=O)c2c(nc3cc(OC)ccn32)n(Cc2ccccc2)c1=O` was tested. Which Ki (Adenosine receptor A1) did it give?
**A.** The Ki was 0.179 µM.

**Q.** And the Ki (Adenosine receptor A3)?
**A.** Its Ki is 0.01 µM.

**Q.** What about the Displacement (Adenosine receptor A2a [2]) of the same compound?
**A.** The Displacement was 44%.

**Q.** `C#CCn1c(=O)c2c(nc3ccccn32)n(Cc2ccccc2)c1=O` was tested. Which Ki (Adenosine receptor A1) did it give?
**A.** The Ki was 0.124 µM.

**Q.** What about the Ki (Adenosine receptor A3) of the same compound?
**A.** The Ki was 0.014 µM.

**Q.** And the Ki (Adenosine receptor A2a [4])?
**A.** Its Ki is 0.096 µM.

**Q.** Which results are given for `O=c1[nH]c(=O)n(Cc2ccccc2)c2nc3ccccn3c12`?
**A.** Displacement [1]: 47%; Ki (Adenosine receptor A3): 0.37 µM; Displacement (Adenosine receptor A2a [2]): 32%

**Q.** With `CCn1c(=O)c2c(nc3ccccn32)n(Cc2ccccc2)c1=O` as the compound, how does the Ki (Adenosine receptor A1) read?
**A.** The Ki was 0.325 µM.

**Q.** And the Ki (Adenosine receptor A3)?
**A.** The Ki was 0.036 µM.

**Q.** What about the Ki (Adenosine receptor A2a [4]) of the same compound?
**A.** Its Ki is 0.584 µM.

**Q.** For `CC(C)Cn1c(=O)c2c(nc3ccccn32)n(Cc2ccccc2)c1=O`, which Ki (Adenosine receptor A1) is on record?
**A.** Its Ki is 0.028 µM.

**Q.** What about the Ki (Adenosine receptor A3) of the same compound?
**A.** The Ki was 0.0063 µM.

**Q.** And the Displacement (Adenosine receptor A2a [2])?
**A.** Its Displacement is 40%.

**Q.** With `COC(=O)/C=C/Cn1c(=O)c2c(nc3ccccn32)n(Cc2ccccc2)c1=O` as the compound, how does the Displacement [6] read?
**A.** Its Displacement is 1%.

**Q.** What about the Ki (Adenosine receptor A3) of the same compound?
**A.** The Ki was 1.13 µM.

**Q.** What about the Displacement (Adenosine receptor A2a [3]) of the same compound?
**A.** The Displacement was 12%.

**Q.** For `CC(C)(C)c1ccn2c(c1)nc1c2c(=O)[nH]c(=O)n1Cc1ccccc1`, which Displacement [1] is on record?
**A.** The Displacement was 53%.

**Q.** What about the Ki (Adenosine receptor A3) of the same compound?
**A.** The Ki was 0.555 µM.

**Q.** What about the Displacement (Adenosine receptor A2a [2]) of the same compound?
**A.** Its Displacement is 23%.

**Q.** For `C=CCn1c(=O)c2c(nc3ccccn32)n(Cc2ccccc2)c1=O`, which Ki (Adenosine receptor A1) is on record?
**A.** Its Ki is 0.042 µM.

**Q.** And the Ki (Adenosine receptor A3)?
**A.** The Ki was 0.005 µM.

**Q.** And the Ki (Adenosine receptor A2a [4])?
**A.** The Ki was 0.161 µM.

**Q.** With `O=c1c2c(nc3ccccn32)n(Cc2ccccc2)c(=O)n1Cc1ccccc1` as the compound, how does the Displacement [1] read?
**A.** Its Displacement is 20%.

**Q.** What about the Ki (Adenosine receptor A3) of the same compound?
**A.** The Ki was 0.077 µM.

**Q.** And the Ki (Adenosine receptor A2a [4])?
**A.** The Ki was 25.8 µM.

**Q.** For `COc1ccc(Cn2c(=O)c3c(nc4ccccn43)n(Cc3ccccc3)c2=O)cc1`, which Displacement [1] is on record?
**A.** Its Displacement is 25%.

**Q.** And the Ki (Adenosine receptor A3)?
**A.** Its Ki is 0.213 µM.

**Q.** What about the Displacement (Adenosine receptor A2a [2]) of the same compound?
**A.** The Displacement was 16%.

**Q.** For `COc1ccn2c(c1)nc1c2c(=O)[nH]c(=O)n1Cc1ccccc1`, which Displacement [1] is on record?
**A.** The Displacement was 49%.

**Q.** What about the Ki (Adenosine receptor A3) of the same compound?
**A.** Its Ki is 0.21 µM.

**Q.** And the Displacement (Adenosine receptor A2a [2])?
**A.** The Displacement was 10%.

**Q.** `NCCCn1c(=O)c2c(nc3ccccn32)n(Cc2ccccc2)c1=O` was tested. Which Displacement [1] did it give?
**A.** Its Displacement is 7%.

**Q.** What about the Displacement [7] of the same compound?
**A.** The Displacement was 6%.

**Q.** What about the Displacement (Adenosine receptor A2a [2]) of the same compound?
**A.** Its Displacement is 11%.

**Q.** Which results are given for `CCCn1c(=O)c2c(nc3ccccn32)n(Cc2ccc(OC)cc2)c1=O`?
**A.** Ki (Adenosine receptor A1): 0.083 µM; Ki (Adenosine receptor A3): 0.0083 µM; Displacement (Adenosine receptor A2a [2]): 40%

**Q.** How did the Ki (Adenosine receptor A2a [4]) turn out when `CCCn1c(=O)c2c(nc3ccccn32)n(Cc2ccccc2)c1=O` was run?
**A.** The Ki was 0.119 µM.

Reference: ChEMBL document CHEMBL1135743 (J Med Chem, 2002)
